Experimental data published in ChEMBL document CHEMBL3877264, “Quinolidene-rhodanine conjugates: Facile synthesis and biological evaluation” (Eur J Med Chem, 2017).
Values after ≈ are worked out from the molar mass of the structure shown.

Columns and labels:
[1] = test system: Escherichia coli; assay: Growth inhibition of Escherichia coli NCIM 2688 at 10 ug/ml measured after 8 hrs relative to control; type: functional; settings: NCIM 2688, 8 h, read-out: GI
How it was run: (§1)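 Bacteria grown in LB at 37 °C and 180 rpm to OD 1. Compounds added to wells, then 0.1% inoculum of 1 OD culture (620 nm). Growth read as OD at 620 nm after 8 h for gram-negative and after 12 h for gram-positive strains.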

[2] = test system: Mycobacterium tuberculosis; assay: Growth inhibition of Mycobacterium bovis BCG ATCC 35743 at dormant stage at 100 ug/ml measured after 12 days by nitrate reductase dye based two fold dilution method relative to control; type: functional; settings: BCG str. ATCC 35743, 288 h, read-out: GI
How it was run: (§2)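 M. bovis BCG was grown in Dubos medium and assayed in Mycobacterium pheli minimal medium (pH 6.6), with compounds from DMSO stocks. Incubation lasted 8 days for active and 12 days for dormant cultures. Viability was read by nitrate reductase at 540 nm against cell-free blanks, with vehicle set as 100% growth. Primary screen was at 30, 10 and 3 µg/ml, in triplicate, mean ± SD. MIC was taken from dose-response curves.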

[3] = test system: Mycobacterium tuberculosis; assay: Growth inhibition of Mycobacterium tuberculosis H37Ra ATCC 25177 at active stage at 100 ug/ml measured after 8 days by XTT dye based two fold dilution method relative to control; type: functional; settings: H37Ra ATCC 25177, 192 h, read-out: GI
How it was run: (§3)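 MTB H37Ra was grown in Dubos medium, then exposed in Mycobacterium pheli minimal medium (pH 6.6) to compounds dissolved in DMSO. The assay ended on day 8 (active) or day 12 (dormant). Viable cells were measured by XTT reduction menadione assay at 470 nm, blank-corrected, relative to vehicle control. Triplicates were expressed as mean ± SD. MIC came from dose-response curves.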

[4] = test system: Mycobacterium tuberculosis; assay: Growth inhibition of Mycobacterium tuberculosis H37Ra ATCC 25177 at dormant stage at 1.56 ug/ml measured after 12 days by XTT dye based two fold dilution method relative to control; type: functional; settings: H37Ra ATCC 25177, 288 h, read-out: GI; how it was run: as §3
[5] = test system: Pseudomonas fluorescens; assay: Growth inhibition of Pseudomonas fluorescens NCIM 2036 at 10 ug/ml measured after 8 hrs relative to control; type: functional; settings: NCIM 2036, 8 h, read-out: GI; how it was run: as §1
[6] = test system: Mycobacterium tuberculosis; assay: Growth inhibition of Mycobacterium bovis BCG ATCC 35743 at dormant stage measured after 12 days by nitrate reductase dye based two fold dilution method; type: functional; settings: BCG str. ATCC 35743, 288 h; how it was run: as §2
[7] = test system: Escherichia coli; assay: Growth inhibition of Escherichia coli NCIM 2688 at 30 ug/ml measured after 8 hrs relative to control; type: functional; settings: NCIM 2688, 8 h, read-out: GI; how it was run: as §1
[8] = test system: Mycobacterium tuberculosis; assay: Growth inhibition of Mycobacterium tuberculosis H37Ra ATCC 25177 at active stage at 12.5 ug/ml measured after 8 days by XTT dye based two fold dilution method relative to control; type: functional; settings: H37Ra ATCC 25177, 192 h, read-out: GI
[9] = test system: Mycobacterium tuberculosis; assay: Growth inhibition of Mycobacterium bovis BCG ATCC 35743 at dormant stage at 50 ug/ml measured after 12 days by nitrate reductase dye based two fold dilution method relative to control; type: functional; settings: BCG str. ATCC 35743, 288 h, read-out: GI; how it was run: as §2
[10] = test system: Mycobacterium tuberculosis; assay: Growth inhibition of Mycobacterium tuberculosis H37Ra ATCC 25177 at dormant stage at 3.13 ug/ml measured after 12 days by XTT dye based two fold dilution method relative to control; type: functional; settings: H37Ra ATCC 25177, 288 h, read-out: GI; how it was run: as §3
[11] = test system: Candida albicans; assay: Antifungal activity against Candida albicans NCIM 3471 by standard agar method; type: functional
How it was run: (§4)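 MICs determined by standard agar method; DMSO as solvent control.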

[12] = Cytotoxicity against […]-differentiated human THP1 cells assessed as growth inhibition at 100 ug/ml measured after 48 hrs by MTT assay relative to control; type: toxicity, cell-based, THP-1; settings: read-out: GI
How it was run: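 MTT assay with 48 h compound exposure. THP-1 macrophages made by 24 h PMA treatment. Each concentration tested in triplicate in one experiment. % cytotoxicity = (control−test)/(control−blank)×100, with control = cells + DMSO and blank = medium without cells. IC50 from % survival versus concentration plots.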

[13] = test system: Mycobacterium tuberculosis; assay: Growth inhibition of Mycobacterium tuberculosis H37Ra ATCC 25177 at dormant stage at 100 ug/ml measured after 12 days by XTT dye based two fold dilution method relative to control; type: functional; settings: H37Ra ATCC 25177, 288 h, read-out: GI; how it was run: as §3
[14] = test system: Bacillus subtilis; assay: Growth inhibition of Bacillus subtilis NCIM 2079 at 10 ug/ml measured after 12 hrs relative to control; type: functional; settings: NCIM 2079, 12 h, read-out: GI; how it was run: as §1
[15] = test system: Pseudomonas fluorescens; assay: Growth inhibition of Pseudomonas fluorescens NCIM 2036 at 3 ug/ml measured after 8 hrs relative to control; type: functional; settings: NCIM 2036, 8 h, read-out: GI; how it was run: as §1
[16] = test system: Bacillus subtilis; assay: Growth inhibition of Bacillus subtilis NCIM 2079 at 3 ug/ml measured after 12 hrs relative to control; type: functional; settings: NCIM 2079, 12 h, read-out: GI; how it was run: as §1
[17] = test system: Mycobacterium tuberculosis; assay: Growth inhibition of Mycobacterium tuberculosis H37Ra ATCC 25177 at dormant stage at 0.78 ug/ml measured after 12 days by XTT dye based two fold dilution method relative to control; type: functional; settings: H37Ra ATCC 25177, 288 h, read-out: GI; how it was run: as §3
[18] = test system: Mycobacterium tuberculosis; assay: Growth inhibition of Mycobacterium bovis BCG ATCC 35743 at active stage measured after 8 days by nitrate reductase dye based two fold dilution method; type: functional; settings: BCG str. ATCC 35743, 192 h; how it was run: as §2
[19] = Cytotoxicity against primary HUVEC measured after 48 hrs by MTT assay; type: toxicity, cell-based; settings: human
[20] = test system: Staphylococcus aureus; assay: Antibacterial activity against of Staphylococcus aureus NCIM 2010 measured after 12 hrs; type: functional; settings: NCIM 2010, 12 h; how it was run: as §1
[21] = test system: Pseudomonas fluorescens; assay: Antibacterial activity against Pseudomonas fluorescens NCIM 2036 measured after 8 hrs; type: functional; settings: NCIM 2036, 8 h; how it was run: as §1
[22] = Antifungal activity against Fusarium oxysporum NCIM 1332 by standard agar method; type: functional; how it was run: as §4
[23] = test system: Mycobacterium tuberculosis; assay: Growth inhibition of Mycobacterium bovis BCG ATCC 35743 at dormant stage at 10 ug/ml measured after 12 days by nitrate reductase dye based two fold dilution method relative to control; type: functional; settings: BCG str. ATCC 35743, 288 h, read-out: GI; how it was run: as §2
[24] = Cytotoxicity against human PANC1 cells measured after 48 hrs by MTT assay; type: toxicity, cell-based, PANC-1
[25] = Cytotoxicity against human A549 cells assessed as growth inhibition at 100 ug/ml measured after 48 hrs by MTT assay relative to control; type: toxicity, cell-based; settings: read-out: GI
[26] = test system: Mycobacterium tuberculosis; assay: Growth inhibition of Mycobacterium bovis BCG ATCC 35743 at active stage at 0.78 ug/ml measured after 8 days by nitrate reductase dye based two fold dilution method relative to control; type: functional; settings: BCG str. ATCC 35743, 192 h, read-out: GI; how it was run: as §2
[27] = test system: Mycobacterium tuberculosis; assay: Growth inhibition of Mycobacterium bovis BCG ATCC 35743 at active stage at 25 ug/ml measured after 8 days by nitrate reductase dye based two fold dilution method relative to control; type: functional; settings: BCG str. ATCC 35743, 192 h, read-out: GI; how it was run: as §2
[28] = Selectivity index, ratio of GI50 for human A549 cells to MIC for Mycobacterium tuberculosis H37Ra ATCC 25177 at dormant stage; type: toxicity, cell-based; settings: read-out: Selectivity Index
How it was run: (§5)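 SI is the cell-line GI50 divided by the dormant-stage mycobacterial MIC. […] THP-1 macrophages were PMA-differentiated for 24 h.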

[29] = Selectivity index, ratio of GI50 for human PANC1 cells to MIC for Mycobacterium tuberculosis H37Ra ATCC 25177 at dormant stage; type: toxicity, cell-based, PANC-1; settings: read-out: Selectivity Index; how it was run: as §5
[30] = Selectivity index, ratio of GI50 for […]-differentiated human THP1 cells to MIC for Mycobacterium tuberculosis H37Ra ATCC 25177 at dormant stage; type: toxicity, cell-based, THP-1; settings: read-out: Selectivity Index; how it was run: as §5

| Compound | inhibition of growth at 10 µg/mL [1] | inhibition of growth at 100 µg/mL [3] | inhibition of growth at 1.56 µg/mL [4] | inhibition of growth at 10 µg/mL [5] | inhibition of growth at 30 µg/mL [7] | inhibition of growth at 12.5 µg/mL [8] | inhibition of growth at 3.13 µg/mL [10] | inhibition at 48 h, 100 ug/ml [12] | inhibition of growth at 100 µg/mL [13] | inhibition of growth at 10 µg/mL [14] | inhibition of growth at 3 µg/mL [15] | inhibition of growth at 3 µg/mL [16] | inhibition of growth at 0.78 µg/mL [17] | GI50 at 48 h [19] | MIC [20] | MIC [21] | MIC [22] | inhibition of growth at 10 µg/mL [23] | GI50 at 48 h [24] | inhibition at 48 h, 100 ug/ml [25] | further results |
| --- | --- | --- | --- | --- | --- | --- | --- | --- | --- | --- | --- | --- | --- | --- | --- | --- | --- | --- | --- | --- | --- |
| O=C(O)CN1C(=O)/C(=C/c2cc3cc(F)ccc3nc2Cl)SC1=S | -8.65% | 100% | 22.6% | 1.08% | -1.67% | -3.91% | 9.18% | 14.5% | 119% | -2.7% | 6.76% | -1.39% | -24% | > 100 µg/mL | > 30 µg/mL | > 30 µg/mL | 25 µg/mL (≈ 65.3 µM) | 43.1% | > 100 µg/mL | 33.7% | inhibition of growth at 100 µg/mL [2]: 98.2%; IC50 [6]: > 30 µg/mL; IC90 [6]: > 30 µg/mL; inhibition of growth at 50 µg/mL [9]: 99.8%; MIC [11]: 50 µg/mL (≈ 131 µM); IC50 [18]: > 30 µg/mL; IC90 [18]: > 30 µg/mL |
| COc1ccc2cc(/C=C3\SC(=S)NC3=O)c(Cl)nc2c1 | 39.4% | 96.4% | -28.4% | 43.5% | 35.5% | 83.1% | 36.4% | 31.3% | 85.2% | -8.32% | 0.629% | -4.12% | -29.8% | > 100 µg/mL | > 30 µg/mL | > 30 µg/mL | 50 µg/mL (≈ 148 µM) | 27.9% | > 100 µg/mL | 27.6% | inhibition of growth at 100 µg/mL [2]: 99%; inhibition of growth at 0.78 µg/mL [26]: -60.1%; inhibition of growth at 25 µg/mL [27]: 98.4%; inhibition of growth at 50 µg/mL [9]: 100%; MIC [11]: 50 µg/mL (≈ 148 µM); IC50 [18]: 1.7 µg/mL (≈ 5.05 µM); IC90 [18]: 2.9 µg/mL (≈ 8.61 µM) |
| CCOc1ccc2nc(Cl)c(/C=C3\SC(=S)NC3=O)cc2c1 | 77.2% | 111% | -9.88% | 41% | 28% | 101% | 71.7% | 35.1% | 105% | -7.03% | 50.2% | -34% | -39.5% | > 100 µg/mL | > 30 µg/mL | > 30 µg/mL | 150 µg/mL (≈ 428 µM) | 93.5% | > 100 µg/mL | 23.9% | inhibition of growth at 100 µg/mL [2]: 99.5%; inhibition of growth at 0.78 µg/mL [26]: -51.8%; selectivity ratio [28]: 28.6; IC50 [6]: 1.1 µg/mL (≈ 3.14 µM); IC90 [6]: 1.9 µg/mL (≈ 5.42 µM); inhibition of growth at 25 µg/mL [27]: 98.6%; inhibition of growth at 50 µg/mL [9]: 99.6%; MIC [11]: 125 µg/mL (≈ 356 µM); selectivity ratio [29]: 28.6; selectivity ratio [30]: 28.6 |
| Cc1cccc2cc(/C=C3\SC(=S)N(CC(=O)O)C3=O)c(Cl)nc12 | 3.38% | 98.5% | 15.7% | 21.3% | -0.186% | 22% | 11.5% | 25% | 100% | -19.6% | 11.2% | -3.67% | -43.4% | > 100 µg/mL | > 30 µg/mL | > 30 µg/mL | 175 µg/mL (≈ 462 µM) | 31.6% | > 100 µg/mL | 15.6% | selectivity ratio [28]: 5; IC50 [6]: > 30 µg/mL; IC90 [6]: > 30 µg/mL; IC50 [18]: > 30 µg/mL; IC90 [18]: > 30 µg/mL; selectivity ratio [29]: 5; selectivity ratio [30]: 5 |
